Results reported in ChEMBL document CHEMBL1139970, “3,4-Dihydro-2H-benzo[1,4]oxazine derivatives as 5-HT6 receptor antagonists” (Bioorg Med Chem Lett, 2007).

Experiments:
[1] = target: 5-hydroxytryptamine receptor 6 (Homo sapiens, UniProt P50406); assay: Displacement of [3H]LSD from human recombinant 5HT6 receptor expressed in HEK293 cells; format: cell-based
How it was run: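 Competition binding against [3H]LSD, run at 37 °C on HEK293 cells expressing recombinant human 5-HT6 receptor. Affinity is expressed as pKi, with standard deviation of the pKi estimates 0.05–0.3.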

[2] = target: T1, hERG (KCNH2) (Homo sapiens, UniProt Q12809); assay: Inhibition of hERG current at 1 uM by patch clamp electrophysiology assay; format: toxicity
How it was run: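 Conventional patch-clamp electrophysiology measuring inhibition of hERG outward current at a single test concentration. Baseline set to 0%; mean with SEM from n = 2 cells.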

[3] = Ratio of drug level in brain to plasma in rat at 2 mg/kg, iv after 1 hr; format: ADME, organism-based; set-up: dose 2 mg/kg, route intravenous
How it was run: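 Rats received a single intravenous 2 mg/kg dose. At 1 h post-dose, drug levels in whole brain homogenate and plasma were quantified by HPLC–MS/MS, and the brain-to-plasma ratio was calculated.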

[4] = target: T1, hERG (KCNH2); assay: Inhibition of hERG current by patch clamp electrophysiology assay; format: toxicity

5-hydroxytryptamine receptor 6, sequence (P50406 whole entry): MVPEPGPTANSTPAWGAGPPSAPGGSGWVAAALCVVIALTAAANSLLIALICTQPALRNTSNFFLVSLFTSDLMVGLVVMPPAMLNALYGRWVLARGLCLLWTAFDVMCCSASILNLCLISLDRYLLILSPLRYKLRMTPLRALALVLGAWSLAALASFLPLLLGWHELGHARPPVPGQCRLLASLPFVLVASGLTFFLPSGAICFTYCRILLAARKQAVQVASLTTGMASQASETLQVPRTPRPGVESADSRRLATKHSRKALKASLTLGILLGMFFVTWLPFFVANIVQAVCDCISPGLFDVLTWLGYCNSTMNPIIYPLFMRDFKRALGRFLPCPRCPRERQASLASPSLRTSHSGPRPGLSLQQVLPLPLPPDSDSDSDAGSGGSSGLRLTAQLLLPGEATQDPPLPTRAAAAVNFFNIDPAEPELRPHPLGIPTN
T1 sequence (Q12809 whole entry): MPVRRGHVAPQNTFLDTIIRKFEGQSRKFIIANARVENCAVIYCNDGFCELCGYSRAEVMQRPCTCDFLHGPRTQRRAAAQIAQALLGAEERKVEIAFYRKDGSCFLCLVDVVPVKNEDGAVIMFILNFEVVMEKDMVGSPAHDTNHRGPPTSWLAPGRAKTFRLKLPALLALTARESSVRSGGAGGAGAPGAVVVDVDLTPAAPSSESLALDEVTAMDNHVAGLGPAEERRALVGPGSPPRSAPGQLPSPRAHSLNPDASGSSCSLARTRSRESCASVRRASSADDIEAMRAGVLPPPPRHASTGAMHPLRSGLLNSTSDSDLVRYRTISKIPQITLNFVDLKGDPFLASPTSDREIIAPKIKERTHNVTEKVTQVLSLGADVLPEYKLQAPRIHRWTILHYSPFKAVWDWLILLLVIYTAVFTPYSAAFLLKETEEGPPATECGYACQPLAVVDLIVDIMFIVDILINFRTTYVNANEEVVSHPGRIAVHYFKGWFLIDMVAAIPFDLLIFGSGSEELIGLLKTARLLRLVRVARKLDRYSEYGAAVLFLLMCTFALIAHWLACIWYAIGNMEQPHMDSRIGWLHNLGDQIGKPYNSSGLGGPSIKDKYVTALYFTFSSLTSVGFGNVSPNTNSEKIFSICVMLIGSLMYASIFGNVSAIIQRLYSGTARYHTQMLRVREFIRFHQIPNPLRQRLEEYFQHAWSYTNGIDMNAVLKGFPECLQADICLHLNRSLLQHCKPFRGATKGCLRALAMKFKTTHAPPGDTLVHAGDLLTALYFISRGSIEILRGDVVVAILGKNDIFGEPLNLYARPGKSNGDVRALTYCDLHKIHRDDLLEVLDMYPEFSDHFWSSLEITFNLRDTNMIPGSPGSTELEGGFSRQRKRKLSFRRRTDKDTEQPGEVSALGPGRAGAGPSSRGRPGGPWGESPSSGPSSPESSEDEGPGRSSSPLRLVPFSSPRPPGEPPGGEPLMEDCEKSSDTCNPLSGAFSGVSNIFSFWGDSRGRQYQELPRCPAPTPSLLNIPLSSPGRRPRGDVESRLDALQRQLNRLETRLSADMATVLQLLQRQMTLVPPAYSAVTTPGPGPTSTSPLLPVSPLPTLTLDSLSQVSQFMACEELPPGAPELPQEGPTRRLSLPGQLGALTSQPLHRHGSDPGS

Ki [1] [nM]	Compound	inhibition at 1 µM [2] [%]	Kp at 1 h [3]	IC20 [4] [nM]
	O=S(=O)(c1ccccc1F)N1CCOc2c(N3CCNCC3)cccc21	9.9	1.8	2200
200	CS(=O)(=O)Nc1cccc(S(=O)(=O)N2CCOc3c(N4CCNCC4)cccc32)c1			
316	CS(=O)(=O)c1ccccc1S(=O)(=O)N1CCOc2c(N3CCNCC3)cccc21			
0.631	O=S(=O)(c1cccc2cccnc12)N1CCOc2c(N3CCNCC3)cc(Cl)cc21			
2	Cc1cc(N2CCNCC2)c2c(c1)N(S(=O)(=O)c1ccccc1C#N)CCO2	14.2		
7.94	CC(C)(C)c1cc(N2CCNCC2)c2c(c1)N(S(=O)(=O)c1ccccc1F)CCO2			
0.316	CC1(C)CN(S(=O)(=O)c2ccccc2F)c2cccc(N3CCNCC3)c2O1			
631	Nc1cccc2c1OCCN2S(=O)(=O)c1ccccc1F			
39.8	Cc1cc(N2CC(C)NC(C)C2)c2c(c1)N(S(=O)(=O)c1ccc(Cl)cc1)CCO2 (stereo not given)			
3.98	CC1(C)CN(S(=O)(=O)c2ccccc2)c2cc(F)cc(C3CCNCC3)c2O1			
126	CN(C)CCNc1cccc2c1OC(C)(C)CN2S(=O)(=O)c1cccc(F)c1			
0.158	COc1cc(N2CCNCC2)c2c(c1)N(S(=O)(=O)c1ccccc1F)CCO2			
0.631	O=S(=O)(c1ccccc1F)N1CC2(CCC2)Oc2c(N3CCNCC3)cccc21			
3.98	O=S(=O)(c1ccccc1)N1CCOc2c(N3CCCNCC3)cc(Cl)cc21			
0.794	O=S(=O)(c1cccc2ccccc12)N1CCOc2c(N3CCNCC3)cc(Cl)cc21			
5.01	CC1(C)CN(S(=O)(=O)c2cccc(F)c2)c2cc(F)cc(C3CCNCC3)c2O1			

Compound	Ki [1] [nM]	inhibition at 1 µM [2] [%]	Kp at 1 h [3]	IC20 [4] [nM]
O=S(=O)(c1ccccc1)N1CCOc2c(N3CCNCC3)cccc21	12.6			
O=S(=O)(c1cccc(Cl)c1)N1CCOc2c(N3CCNCC3)cccc21	2		1.4	
O=S(=O)(c1cccc(F)c1)N1CCOc2c(N3CCNCC3)cccc21	10			
Cc1cc(N2CCNCC2)c2c(c1)N(S(=O)(=O)c1ccccc1F)CCO2	0.398	26.5		
O=S(=O)(c1ccccc1F)N1CCOc2c(N3CCNCC3)cc(F)cc21	0.631	26		
O=S(=O)(c1ccccc1F)N1CCOc2c(N3CCNCC3)cc(Cl)cc21	0.398	45.2	2.7	
COc1cc(N2CCNCC2)c2c(c1)N(S(=O)(=O)c1ccccc1)CCO2	0.398	34	0.8	
Nc1ccc(S(=O)(=O)N2CCOc3c(N4CCNCC4)cc(F)cc32)cc1	1.26			
Cc1cc(N2CCNCC2)c2c(c1)N(S(=O)(=O)c1ccccc1)CCO2	2.51	23.2	1	
O=S(=O)(c1ccccc1Cl)N1CCOc2c(N3CCNCC3)cccc21	3.16	28.2	1.6	
